From ChEMBL document CHEMBL2057089, “Design and synthesis of novel p38α MAP kinase inhibitors: discovery of pyrazole-benzyl ureas bearing 2-molpholinopyrimidine moiety” (Bioorg Med Chem Lett, 2012)

How the values were obtained:
Mus musculus [1] = test: Hepatotoxicity in Crlj:CD1(ICR) mouse assessed as change in plasma AST level at 2000 mg/kg, po administered for 5 consecutive days measured 24 hrs post final dosing (reference value: 45 +/- 11 U/L); format: toxicity, organism-based; parameters: dose 2000 mg/kg, route oral; details: in vivo
Mus musculus [2] = test: Hepatotoxicity in Crlj:CD1(ICR) mouse assessed as change in plasma AST level at 1000 mg/kg, po administered for 5 consecutive days measured 24 hrs post final dosing (reference value: 45 +/- 11 U/L); format: toxicity, organism-based; parameters: dose 1000 mg/kg, route oral; details: in vivo
Mus musculus [3] = test: Hepatotoxicity in Crlj:CD1(ICR) mouse assessed as change in plasma AST level at 500 mg/kg, po administered for 5 consecutive days measured 24 hrs post final dosing (reference value: 45 +/- 11 U/L); format: toxicity, organism-based; parameters: dose 500 mg/kg, route oral; details: in vivo
Mus musculus [4] = test: Hepatotoxicity in Crlj:CD1(ICR) mouse assessed as change in plasma ALT level at 2000 mg/kg, po administered for 5 consecutive days measured 24 hrs post final dosing (reference value: 24 +/- 4 U/L); format: toxicity, organism-based; parameters: dose 2000 mg/kg, route oral; details: in vivo
Mus musculus [5] = test: Hepatotoxicity in Crlj:CD1(ICR) mouse assessed as change in plasma ALT level at 1000 mg/kg, po administered for 5 consecutive days measured 24 hrs post final dosing (reference value: 24 +/- 4 U/L); format: toxicity, organism-based; parameters: dose 1000 mg/kg, route oral; details: in vivo
Mus musculus [6] = test: Hepatotoxicity in Crlj:CD1(ICR) mouse assessed as change in plasma ALT level at 500 mg/kg, po administered for 5 consecutive days measured 24 hrs post final dosing (reference value: 24 +/- 4 U/L); format: toxicity, organism-based; parameters: dose 500 mg/kg, route oral; details: in vivo
Mus musculus [7] = test: Antiinflammatory activity in po dosed BALB/c mouse model of endotoxic shock assessed as inhibition of LPS-induced TNFalpha production administered 30 mins before LPS challenge measured after 60 mins by ELISA
Mus musculus [8] = test: Antiinflammatory activity in BALB/c mouse model of endotoxic shock assessed as inhibition of LPS-induced TNFalpha production at 50 mg/kg, po administered 30 mins before LPS challenge measured after 60 mins by ELISA; format: functional
How it was run: (§1)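 Male BALB/c mice, 8 weeks old, were dosed orally at 10 mL/kg. Controls received vehicle (27% hydroxypropyl-β-cyclodextrin, 10 mL/kg). LPS (1 mg/kg) was injected i.p. 30 min after dosing. Blood was taken 60 min after LPS, and serum was separated for TNF-α measurement.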

[9] = Antiinflammatory activity in human whole blood cells assessed as inhibition of LPS-induced TNFalpha production after 4 hrs by time-resolved fluorescence assay; format: functional, cell-based
How it was run: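 Freshly drawn heparinized human whole blood was given compound diluted in human serum AB and preincubated 1 h at 37 °C. It was then stimulated with LPS (200 ng/mL, E. coli O111:B4) for 4 h at 37 °C. Supernatant TNF-α was read by homogeneous time-resolved fluorescence.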

[10] = target: Mitogen-activated protein kinase 14 (Homo sapiens, UniProt Q16539); test: Inhibition of human recombinant P38alpha-mediated ATF2 phosphorylation after 1 hr
Mus musculus [11] = test: Hepatotoxicity in Crlj:CD1(ICR) mouse assessed as change in plasma direct bilirubin level at 500 to 1000 mg/kg, po administered for 5 consecutive days measured 24 hrs post final dosing; format: toxicity, organism-based; parameters: dose 500-1000 mg/kg, route oral; details: in vivo
Mus musculus [12] = test: Hepatotoxicity in Crlj:CD1(ICR) mouse assessed as change in plasma total bilirubin level at 500 to 1000 mg/kg, po administered for 5 consecutive days measured 24 hrs post final dosing; format: toxicity, organism-based; parameters: dose 500-1000 mg/kg, route oral; details: in vivo
Mus musculus [13] = test: Hepatotoxicity in Crlj:CD1(ICR) mouse assessed as change in plasma AST level at 500 to 1000 mg/kg, po administered for 5 consecutive days measured 24 hrs post final dosing; format: toxicity, organism-based; parameters: dose 500-1000 mg/kg, route oral; details: in vivo
Mus musculus [14] = test: Antiinflammatory activity in BALB/c mouse model of endotoxic shock assessed as inhibition of LPS-induced TNFalpha production at 100 mg/kg, po administered 30 mins before LPS challenge measured after 60 mins by ELISA; format: functional; how it was run: as §1

Sequence of Mitogen-activated protein kinase 14 (Q16539 whole entry): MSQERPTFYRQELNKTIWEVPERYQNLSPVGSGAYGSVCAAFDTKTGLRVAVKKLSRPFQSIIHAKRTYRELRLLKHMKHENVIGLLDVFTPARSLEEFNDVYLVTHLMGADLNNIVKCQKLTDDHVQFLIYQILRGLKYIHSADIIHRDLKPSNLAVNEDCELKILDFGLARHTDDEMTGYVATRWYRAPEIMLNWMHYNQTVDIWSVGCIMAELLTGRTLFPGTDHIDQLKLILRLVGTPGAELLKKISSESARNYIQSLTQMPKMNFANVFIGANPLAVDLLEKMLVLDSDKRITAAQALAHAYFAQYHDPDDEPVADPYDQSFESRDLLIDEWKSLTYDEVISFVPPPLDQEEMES

Question: With Cc1ccc(-n2nc(C(C)(C)C)cc2NC(=O)NCc2cc(F)ccc2Oc2ccnc(N3CCOCC3)n2)cc1 as the compound, how does the Activity (Mus musculus [1]) read?
Answer: The Activity was 46 U/L.

Question: And the Activity (Mus musculus [2])?
Answer: The Activity was 47 U/L.

Question: What about the Activity (Mus musculus [3]) of the same compound?
Answer: The Activity was 42 U/L.

Question: And the Activity (Mus musculus [4])?
Answer: Its Activity is 28 U/L.

Question: And the Activity (Mus musculus [5])?
Answer: Its Activity is 32 U/L.

Question: What about the Activity (Mus musculus [6]) of the same compound?
Answer: Its Activity is 26 U/L.

Question: What about the ED50 (Mus musculus [7]) of the same compound?
Answer: Its ED50 is 16 mg/kg.

Question: What about the inhibition in vivo at 50 mg/kg (Mus musculus [8]) of the same compound?
Answer: The inhibition in vivo at 50 mg/kg was 84%.

Question: What about the IC50 [9] of the same compound?
Answer: Its IC50 is 0.23 µM.

Question: And the IC50 [10]?
Answer: Its IC50 is 0.004 µM.

Question: Which Activity (Mus musculus [11]) does the source give for Cc1ccc(-n2nc(C(C)(C)C)cc2NC(=O)Nc2ccc(OCCN3CCOCC3)c3ccccc23)cc1 [DORAMAPIMOD] here?
Answer: Its Activity is “Toxic”.

Question: And the Activity (Mus musculus [12])?
Answer: The Activity was “Toxic”.

Question: And the Activity (Mus musculus [13])?
Answer: Its Activity is “Toxic”.

Question: What about the inhibition in vivo at 50 mg/kg (Mus musculus [8]) of the same compound?
Answer: The inhibition in vivo at 50 mg/kg was 82%.

Question: What about the IC50 [9] of the same compound?
Answer: Its IC50 is 0.6 µM.

Question: For Cc1ccc(-n2nc(C(C)(C)C)cc2NC(=O)NCc2cc(F)cc(Cl)c2Oc2ccnc(N3CCOCC3)n2)cc1, which IC50 [9] is on record?
Answer: The IC50 was 0.11 µM.

Question: What about the IC50 [10] of the same compound?
Answer: The IC50 was 0.011 µM.

Question: With Cc1ccc(-n2nc(C(C)(C)C)cc2NC(=O)NCc2cc(C(F)(F)F)ccc2Oc2ccnc(N3CCOCC3)n2)cc1 as the compound, how does the IC50 [9] read?
Answer: Its IC50 is over 10 µM.

Question: What about the IC50 [10] of the same compound?
Answer: The IC50 was 0.035 µM.

Question: Which IC50 [10] does the source give for Cc1ccc(-n2nc(C(C)(C)C)cc2NC(=O)NCc2ccccc2Oc2ccnc(N3CCCCC3)n2)cc1 here?
Answer: Its IC50 is 0.013 µM.

Question: Which results are given for Cc1ccc(-n2nc(C(C)(C)C)cc2NC(=O)NCc2cc(Cl)ccc2Oc2ccnc(N3CCOCC3)n2)cc1?
Answer: inhibition in vivo at 100 mg/kg (Mus musculus [14]): 81%; IC50 [9]: 0.19 µM; IC50 [10]: 0.005 µM

Question: Which results are given for Cc1ccc(-n2nc(C(C)(C)C)cc2NC(=O)NCc2cc(F)cc(F)c2Oc2ccnc(N3CCOCC3)n2)cc1?
Answer: IC50 [9]: 0.048 µM; IC50 [10]: 0.003 µM

Question: With Cc1ccc(-n2nc(C(C)(C)C)cc2NC(=O)NCc2ccccc2Oc2ccnc(Cl)n2)cc1 as the compound, how does the IC50 [10] read?
Answer: The IC50 was 0.02 µM.

Question: Which inhibition in vivo at 50 mg/kg (Mus musculus [8]) does the source give for Cc1ccc(-n2nc(C(C)(C)C)cc2NC(=O)NCc2ccccc2Oc2ccnc(N3CCOCC3)n2)cc1 here?
Answer: Its inhibition in vivo at 50 mg/kg is 65%.

Question: And the IC50 [9]?
Answer: Its IC50 is 0.72 µM.

Question: What about the IC50 [10] of the same compound?
Answer: The IC50 was 0.012 µM.

Question: With Cc1ccc(-n2nc(C(C)(C)C)cc2NC(=O)NCc2cc(C)ccc2Oc2ccnc(N3CCOCC3)n2)cc1 as the compound, how does the IC50 [9] read?
Answer: Its IC50 is 0.97 µM.

Question: What about the IC50 [10] of the same compound?
Answer: Its IC50 is 0.013 µM.

Question: With Cc1ccc(-n2nc(C(C)(C)C)cc2NC(=O)NCc2ccccc2O)cc1 as the compound, how does the IC50 [10] read?
Answer: Its IC50 is 1.5 µM.

Question: For Cc1ccc(-n2nc(C(C)(C)C)cc2NC(=O)NCc2cc(F)cc(C)c2Oc2ccnc(N3CCOCC3)n2)cc1, which IC50 [10] is on record?
Answer: The IC50 was 0.014 µM.
